Assay results taken from ChEMBL document CHEMBL2417467, “Antiproliferative cardiac glycosides from the latex of Antiaris toxicaria” (J Nat Prod, 2013).
Activity calls are given as the source filed them. The calls are words filed in the database; no cut-off is given here.

Experiments:
[1] = Cytotoxicity against human NIH-H460 cells assessed as cell viability at 50 nM after 48 hrs by MTT assay relative to control; assay type: functional; conditions: NIH-H460, 48 h
Method in brief: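 NIH-H460 cells (RPMI 1640, 10% FBS, 1% L-glutamine, penicillin/streptomycin) were seeded at 1 × 10^4 cells/well and exposed to 50 nM for 48 h. MTT was then added at 0.5 mg/mL final in medium for 2 h in the dark at 37 °C. Formazan was dissolved in DMSO for 15 min at RT and read at 570 nm. Output was inhibitory rate (%).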

[2] = tested on: NIH-H460; assay: Induction of apoptosis in human NIH-H460 cells assessed as caspase-3 activation at 20 nM after 24 hrs by Western blotting analysis; assay type: functional, cell-based
[3] = tested on: NIH-H460; assay: Induction of Nur77 protein expression in human NIH-H460 cells at […] by Western blotting analysis; assay type: functional, cell-based
Method in brief: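 NIH-H460 cells were treated with vehicle or compound, either at 2.5–40 nM for 3 h or at 20 nM over a time course. Equal amounts of lysate were run on 8% SDS-PAGE and blotted to PVDF. Membranes were blocked in 5% milk/TBST and probed overnight at 4 °C with anti-Nur77 (1:1000). Bands were detected by ECL, with β-actin reprobe as loading control.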

[4] = Induction of apoptosis in human NIH-H460 cells at 20 nM after 36 hrs by microscopic analysis relative to control; assay type: functional
Method in brief: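 NIH-H460 cells were exposed to vehicle or 20 nM in serum-free medium for up to 36 h. Detached and attached cells were pooled and stained with 50 μg/mL DAPI plus 100 μg/mL RNase A at 37 °C for 20 min. Apoptotic cells were scored by cytoplasmic shrinkage, membrane blebbing and nuclear condensation/fragmentation, and reported as % apoptotic cells.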

[5] = tested on: NIH-H460; assay: Induction of apoptosis in human NIH-H460 cells assessed as localization of Nur77 in nucleus at 20 nM after 3 hrs by immunofluorescence microscopic analysis; assay type: functional, cell-based
Method in brief: (§1)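 NIH-H460 cells on slides were treated with 20 nM for 3 h, then given MitoTracker Red (25 nM) for 15 min. Cells were permeabilised with 0.01% digitonin in PBS for 30 min and blocked with 1% BSA for 30 min. Anti-Nur77 (1:200) was applied for 3 h at RT, then FITC/Cy3 anti-rabbit IgG for 1 h. DAPI marked nuclei, and images were taken by confocal microscopy.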

[6] = tested on: NIH-H460; assay: Induction of apoptosis in human NIH-H460 cells assessed as localization of Nur77 in cytoplasm at 20 nM after 3 hrs by immunofluorescence microscopic analysis; assay type: functional, cell-based; method in brief: as §1
[7] = tested on: NIH-H460; assay: Induction of apoptosis in human NIH-H460 cells assessed as increase in PARP cleavage at 20 nM after 24 hrs by Western blotting analysis; assay type: functional, cell-based
Method in brief: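 Western blot of NIH-H460 lysates (8% SDS-PAGE, PVDF) probed overnight at 4 °C with anti-PARP (1:1000) to detect cleavage. Detection was by ECL, with β-actin reprobe as loading control. Cleavage was examined at 24 h post-treatment.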

[8] = tested on: NIH-H460; assay: Induction of apoptosis in human NIH-H460 cells assessed as localization of Nur77 in mitochondria at 20 nM after 3 hrs by immunofluorescence microscopic analysis; assay type: functional, cell-based; method in brief: as §1

Row | SMILES | inhibition at 0.05 µM [1] [%] | also measured
1 | C[C@@H]1O[C@@H](O[C@H]2CC[C@]3(CO)[C@H]4C[C@@H](O)[C@]5(C)[C@@H](C6=CC(=O)OC6)CC[C@]5(O)[C@@H]4CC[C@]3(O)C2)[C@H](O)[C@H](O)[C@H]1O | 60.2 | 
2 | C[C@H]1O[C@@H](O[C@@H]2CC[C@]3(C=O)[C@H]4C[C@@H](O)[C@]5(C)[C@@H](C6=CC(=O)OC6)CC[C@]5(O)[C@@H]4CC[C@]3(O)C2)[C@H](O)[C@H](O)[C@H]1O | 3.2 | 
3 | C[C@H]1O[C@@H](O[C@H]2CC[C@]3(C)[C@H]4C[C@@H](O)[C@]5(C)[C@@H](C6=CC(=O)OC6)CC[C@]5(O)[C@@H]4CC[C@]3(O)C2)[C@H](O)[C@H](O)[C@H]1O | 33.9 | 
4 | C[C@H]1O[C@@H](O[C@H]2CC[C@]3(CO)[C@H]4C[C@@H](O)[C@]5(C)[C@@H](C6=CC(=O)OC6)CC[C@]5(O)[C@@H]4CC[C@]3(O)C2)[C@H](O)[C@H](O)[C@H]1O | 64.2 | 
5 | C[C@@H]1O[C@@H](O[C@H]2CC[C@@]3(CO)[C@H](CC[C@@H]4[C@@H]3CC[C@]3(C)[C@@H](C5=CC(=O)OC5)CC[C@]43O)C2)[C@H](O)[C@H](O)[C@H]1O | 82.4 | 
6 | C[C@H]1O[C@@H](O[C@H]2CC[C@]3(C)[C@H]4C[C@@H](O)[C@]5(C)[C@@H](C6=CC(=O)OC6)CC[C@]5(O)[C@@H]4CC[C@]3(O)C2)[C@H](O)[C@H](O)[C@@H]1O [ANTIOGOSIDE] | 34.3 | 
7 | C[C@@H]1O[C@@H](O[C@H]2CC[C@]3(C)[C@H]4C[C@@H](O)[C@]5(C)[C@@H](C6=CC(=O)OC6)CC[C@]5(O)[C@@H]4CC[C@]3(O)C2)[C@H](O)[C@H](O)[C@H]1O [ANTIOSIDE] | 75.7 | 
8 | C[C@H]1O[C@@H](O[C@@H]2CC[C@]3(C=O)[C@H]4C[C@@H](O)[C@]5(C)[C@@H](C6=CC(=O)OC6)CC[C@]5(O)[C@@H]4CC[C@]3(O)C2)[C@H](O)[C@H](O)[C@@H]1O | 6.9 | 
9 | C[C@@H]1O[C@@H](O[C@H]2CC[C@@]3(C=O)[C@H](CC[C@@H]4[C@@H]3C[C@@H](O)[C@]3(C)[C@@H](C5=CC(=O)OC5)CC[C@]43O)C2)[C@H](O)[C@H](O)[C@H]1O | 81.9 | 
10 | C[C@H]1O[C@@H](O[C@H]2CC[C@]3(C=O)[C@H]4CC[C@]5(C)[C@@H](C6=CC(=O)OC6)CC[C@]5(O)[C@@H]4CC[C@]3(O)C2)[C@H](O)[C@H](O)[C@H]1O [DESGLUCOCHEIROTOXIN] | 76.9 | 
11 | C[C@@H]1C[C@@H](O)[C@@H](O)[C@H](O[C@H]2CC[C@]3(C=O)[C@H]4C[C@@H](O)[C@]5(C)[C@@H](C6=CC(=O)OC6)CC[C@]5(O)[C@@H]4CC[C@]3(O)C2)O1 | 81.6 | 
12 | C[C@@H]1O[C@@H](O[C@H]2CC[C@]3(C=O)[C@H]4CC[C@]5(C)[C@@H](C6=CC(=O)OC6)CC[C@]5(O)[C@@H]4CC[C@]3(O)C2)[C@H](O)[C@H](O)[C@H]1O [CONVALLATOXIN] | 82.1 | 
13 | C[C@]12CC[C@H]3[C@@H](CC[C@]4(O)C[C@@H](O)CC[C@]34CO[C@@H]3O[C@H](CO)[C@@H](O)[C@H](O)[C@H]3O)[C@@]1(O)CC[C@@H]2C1=CC(=O)OC1 | 29.4 | 
14 | C[C@@H]1O[C@@H](O[C@@H]2CC[C@]3(C=O)[C@H]4C[C@@H](O)[C@]5(C)[C@@H](C6=CC(=O)OC6)CC[C@]5(O)[C@@H]4CC[C@]3(O)C2)[C@H](O)[C@H](O)[C@H]1O | 6.3 | 
15 | C[C@@H]1O[C@@H](O[C@H]2CC[C@]3(C=O)[C@H]4C[C@@H](O)[C@]5(C)[C@H](C6=CC(=O)OC6)CC[C@]5(O)[C@@H]4CC[C@]3(O)C2)[C@H](O)[C@H](O)[C@H]1O | 6.2 | 
16 | C[C@]12CC[C@H]3[C@@H](CC[C@]4(O)C[C@@H](O)CC[C@]34C(=O)O[C@@H]3O[C@H](CO)[C@@H](O)[C@H](O)[C@H]3O)[C@@]1(O)CC[C@@H]2C1=CC(=O)OC1 | 11.1 | Activity [2]: inactive; Activity [3]: Active; Activity [4]: 6.8%; Activity [5]: Active

Row | SMILES | inhibition at 0.05 µM [1] [%] | also measured
17 | CO[C@H]1[C@@H](O[C@H]2CC[C@]3(C=O)[C@H]4CC[C@]5(C)[C@@H](C6=CC(=O)OC6)CC[C@]5(O)[C@@H]4CC[C@]3(O)C2)O[C@H](C)[C@@H](O)[C@H]1O [STROPHATHOJAVOSIDE] | 65 | 
18 | CO[C@H]1[C@@H](O[C@H]2CC[C@]3(C=O)[C@H]4C[C@@H](O)[C@]5(C)[C@@H](C6=CC(=O)OC6)CC[C@]5(O)[C@@H]4CC[C@]3(O)C2)O[C@H](C)[C@@H](O)[C@@H]1O [TOXICARIOSIDE B] | 71.4 | 
19 | C[C@H]1O[C@@H](O[C@H]2CC[C@]3(CO)[C@H]4CC[C@]5(C)[C@@H](C6=CC(=O)OC6)CC[C@]5(O)[C@@H]4CC[C@]3(O)C2)[C@H](O)[C@H](O)[C@H]1O [DEGLUCOCHEIROTOXOL] | 67.9 | 
20 | C[C@H]1O[C@H](O[C@H]2CC[C@]3(C=O)[C@H]4C[C@@H](O)[C@]5(C)[C@@H](C6=CC(=O)OC6)CC[C@]5(O)[C@@H]4CC[C@]3(O)C2)[C@H](O)[C@H](O)[C@H]1O | 45 | 
21 | C[C@@H]1O[C@@H](O[C@H]2CC[C@]3(C=O)[C@H]4C[C@H](O)[C@]5(C)[C@@H](C6=CC(=O)OC6)CC[C@]5(O)[C@@H]4CC[C@]3(O)C2)[C@H](O)[C@H](O)[C@H]1O | 82.8 | 
22 | C[C@@H]1O[C@H](O[C@@H]2CC[C@]3(C=O)[C@H]4CC[C@]5(C)[C@@H](C6=CC(=O)OC6)CC[C@]5(O)[C@@H]4CC[C@]3(O)C2)[C@H](O)[C@H](O)[C@H]1O [ANTIAROSIDE C] | 18.9 | 
23 | C[C@H]1O[C@@H](O[C@H]2CC[C@]3(C=O)[C@H]4C[C@@H](O)[C@]5(C)[C@H](C6=CC(=O)OC6)CC[C@]5(O)[C@@H]4CC[C@]3(O)C2)[C@H](O)[C@H](O)[C@H]1O | 9.3 | 
24 | C[C@@H]1O[C@H](O[C@H]2CC[C@]3(C=O)[C@H]4C[C@@H](O)[C@]5(C)[C@@H](C6=CC(=O)OC6)CC[C@]5(O)[C@@H]4CC[C@]3(O)C2)[C@H](O)[C@H](O)[C@H]1O | 81.4 | 
25 | C[C@H]1O[C@@H](O[C@@H]2CC[C@]3(C=O)[C@H]4CC[C@]5(C)[C@@H](C6=CC(=O)OC6)CC[C@]5(O)[C@@H]4CC[C@]3(O)C2)[C@H](O)[C@H](O)[C@H]1O | 6.8 | 
26 | C[C@@H]1O[C@H](O[C@H]2CC[C@]3(CO)[C@H]4CC[C@]5(C)[C@@H](C6=CC(=O)OC6)CC[C@]5(O)[C@@H]4CC[C@]3(O)C2)[C@H](O)[C@H](O)[C@H]1O [CONVALLATOXOL] | 80.7 | 
27 | C[C@H]1O[C@H](O[C@H]2CC[C@]3(C=O)[C@H]4C[C@@H](O)[C@]5(C)[C@@H](C6=CC(=O)OC6)CC[C@]5(O)[C@@H]4CC[C@]3(O)C2)[C@H](O)[C@H](O)[C@@H]1O [ANTIALLOSIDE] | 70.7 | 
28 | C[C@H]1O[C@@H](O[C@H]2CC[C@]3(C=O)[C@H]4C[C@@H](O)[C@]5(C)[C@@H](C6=CC(=O)OC6)CC[C@]5(O)[C@@H]4CC[C@]3(O)C2)[C@H](O)[C@H](O)[C@@H]1O | 78.9 | Activity [6]: Active; Activity [7]: Active; Activity [2]: Active; Activity [8]: Active; Activity [3]: Active; Activity [4]: 22.3%; Activity [5]: Active
29 | C[C@H]1O[C@@H](O[C@H]2CC[C@@]3(CO)[C@H](CC[C@@H]4[C@@H]3C[C@@H](O)[C@]3(C)[C@@H](C5=CC(=O)OC5)CC[C@]43O)C2)[C@H](O)[C@H](O)[C@H]1O | 63.8 | 
30 | C[C@H]1O[C@@H](O[C@H]2CC[C@]3(C(=O)O)[C@H]4C[C@@H](O)[C@]5(C)[C@@H](C6=CC(=O)OC6)CC[C@]5(O)[C@@H]4CC[C@]3(O)C2)[C@H](O)[C@H](O)[C@@H]1O | 7.8 | Activity [2]: inactive; Activity [3]: Active; Activity [4]: 3.4%; Activity [5]: Active
31 | C[C@H]1O[C@@H](O[C@H]2CC[C@@]3(C=O)[C@H](CC[C@@H]4[C@@H]3C[C@@H](O)[C@]3(C)[C@@H](C5=CC(=O)OC5)CC[C@]43O)C2)[C@H](O)[C@H](O)[C@H]1O | 82.3 | 
